Bioassay records as filed in PubChem.
Rows were chosen to be rich in hits. Some 4.6% of all compounds tested hit in one or more screens of this group.
Arbovirus anti – antivirals against arbovirus infection. inhibition, % at 10 µM. 200,000 compounds, 0.37% hits. arbovirus infection cell-based antiviral screen. AID 1251; in the data active = inhibition above about 30%
Hck Nef HTS – blocks Nef-activated human Hck kinase | P08631 | Recombinant Hck-YEEI plus Nef, Z-Lyte FRET kinase assay | inhibition, % at 20 µM | 220,000 compounds, 0.68% hits | AID 463187;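 active = Hck-Nef kinase inhibition above about 50%, limit read from the data; inactive = inhibition below that limit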;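 also: 0% = DMSO with Hck plus Nef and 100% = Hck alone without Nef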
Target sequence (P08631 whole entry, looked up): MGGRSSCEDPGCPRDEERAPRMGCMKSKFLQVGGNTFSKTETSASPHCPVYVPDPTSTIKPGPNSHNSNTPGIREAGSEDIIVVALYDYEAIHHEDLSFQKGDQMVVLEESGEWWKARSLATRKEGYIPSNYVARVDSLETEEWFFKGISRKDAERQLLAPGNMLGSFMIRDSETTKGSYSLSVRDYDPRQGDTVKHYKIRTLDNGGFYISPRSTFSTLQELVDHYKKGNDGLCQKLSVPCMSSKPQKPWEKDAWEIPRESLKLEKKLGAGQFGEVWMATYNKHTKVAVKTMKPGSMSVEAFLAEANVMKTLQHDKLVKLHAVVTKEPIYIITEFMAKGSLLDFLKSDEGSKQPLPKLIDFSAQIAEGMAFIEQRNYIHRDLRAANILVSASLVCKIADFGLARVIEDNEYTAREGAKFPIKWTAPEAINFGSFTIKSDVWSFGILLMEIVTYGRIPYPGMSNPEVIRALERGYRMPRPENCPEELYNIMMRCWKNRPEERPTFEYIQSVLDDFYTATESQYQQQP
WT yeast gro inh – growth inhibition of WT yeast, mitochondrial fusion screen; inhibition, % at 10 µM; 190,000 compounds, 2.1% hits; mitochondrial fusion phenotypic screen, WT strain; in the data active = inhibition above about 58%; tested in S. cerevisiae
p47phox inh – blocks human p47phox regulatory protein of NADPH oxidases; P14598; 220,000 compounds, 0.53% hits; AID 1274; p47phox/p22phox peptide binding, fluorescence polarization, 2 h; inhibition, % at 24.7 µM;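 active = inhibition above about 30%, limit read from the data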;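 also: 0% = p47phox with labelled peptide and 100% = labelled peptide alone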
Biofilm kill mix – mixtures killing C. albicans biofilm; C. albicans biofilm persisters + clotrimazole, fluorescence viability; primary screen in compound mixtures of four per well; inhibition, % at 7.6 µM; 120,000 compounds, 0.02% hits;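 active = inhibition above 30.3% in the primary screen of four-compound pools, then above 30% when the compound was retested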;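 also: compounds exposed to preformed 24 h biofilms for 48 h; 0% = untreated biofilm control and 100% = clotrimazole plus chlorhexidine kill blank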
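Assay system: C. albicans biofilms / Medium: RPMI/MOPS medium, pH 7.0 / Schedule: biofilm formation 24 h, compound exposure 48 h, 37 °C / Measured by: Alamar Blue fluorescence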
RAM network inh – blocks the yeast RAM network | S. cerevisiae dse1pr::URA3 reporter, 5-FOA growth OD615, 2 d; analog-sensitive cbk1-as2 kinase mutant strain | inhibition, % at 50 µM | 190,000 compounds, 1.8% hits | AID 868;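 active = inhibition above a set limit, 3 SD over mean compound inhibition, cut at about 8.4% in these data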;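 also: 0% = DMSO-only wells with no growth and 100% = 10 µM 1-NA-PP1 full growth; inhibition rescues growth on 5-FOA so higher OD means more RAM inhibition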
* marks the source's active call; other numbers are inactive results; / = no result shown.

SMILES	Arbovirus anti	Hck Nef HTS	WT yeast gro inh	p47phox inh	Biofilm kill mix	RAM network inh
O=C(O)c1cnc(-c2ccccc2)nc1Sc1ccc(Cl)cc1	66*	2	15	-7	/	8.6*
Cc1cc(Cl)ccc1OCC(=O)NCCCCc1ccccc1	18	3	63*	-1	8	4
COc1cnc(-c2ccccc2)nc1Oc1ccc(C(C)(C)C)cc1	-13	-1	26	-5	/	11*
COc1cc(OC)nc(NC(=O)CSc2nc3ccccc3o2)n1	-10	11	5	4	/	5
CCCn1c(=O)c(C(=O)OCC)c(O)c2cc(Br)ccc21	19	21	-9	3	22	9.8*
Fc1ccc(CNn2cnnc2SCc2ccc(F)cc2)cc1	6	8	-12	-15	16	3
Cc1cc2cc(CNC(=S)Nc3ccc(OC(F)(F)F)cc3)ccc2n1C	-6	-2	17	-13	12	4
O=C(Nc1cccc(C(F)(F)F)c1)n1cc(-c2ccccn2)c(N2CCOCC2)n1	-12	26	77*	2	16	2
O=C(Oc1ccc(/C=N/Nc2nc(N3CCCCC3)nc(N3CCCCC3)n2)cc1)c1ccco1	-18	19	-13	-12	11	7
Cc1ccc(CNc2ncnc3cc(Cl)ccc23)o1	11	-14	4	-5	/	2
Cc1ccc(N=Nc2c(N)[nH]n3c(=O)cc(-c4ccccc4)nc23)cc1	-28	1	60*	-4	/	8.7*
COC(=O)/C(=N/Nc1ccccc1OC)N1CCCc2ccccc21	/	-41	/	-11	38	/
COc1c(OC(C)=O)ccc(/C=C/c2ccc3ccccc3n2)c1[N+](=O)[O-]	-44	10	68*	-12	/	0
CCc1nnc(NC(=O)C2COc3ccccc3O2)s1 (centres undefined)	5	-2	3	0	/	0
O=C(O)C1CCCCC1C(=O)NCc1ccc(Cl)c(Cl)c1 (centres undefined)	1	16	-2	3	9	1
Cc1ccc(-n2c(SCc3ccc(C(=O)O)cc3)nnc2-c2ccncc2)cc1	/	-11	/	3	14	/
COC(=O)c1cn(N(C)c2ncc(C(F)(F)F)cc2Cl)c(=O)c2ccccc12	-4	1	72*	-9	/	4
O=C1C2C3C=CC(CO)(O3)C2C(=O)N1c1ccccc1-c1ccccc1 (centres undefined)	-1	5	69*	1	/	0
COc1ccc(-c2nc(NC(C)=O)sc2-c2ccc(OC)cc2)cc1	-11	-18	24	-2	-21	4
O=S(Cc1ccc(Br)cc1)Cc1nnc(SCc2c(F)cccc2Cl)n1-c1ccccc1 (centres undefined)	-25	-1	77*	4	8	0
COc1ccc(Cn2c(SCc3cc(C)ccc3C)nc3cc(OC)c(OC)cc3c2=N)cc1	-32	-1	3	66*	/	0
COc1ccc(CC(=O)NNc2ncnc3c2cnn3C)cc1	0	5	-8	-1	6	3
CCOC(=O)CSc1ccc(S(=O)(=O)N2CCCCC2)cc1[N+](=O)[O-]	2	0	10	-5	14	8.7*
CSc1ccccc1-n1nnnc1SCC(=O)Nc1cc(C)ccc1C	1	0	3	-5	/	4
CNc1nc(-c2ccccc2)cc(C(F)(F)F)c1C#N	-3	68*	-2	-1	/	2
SMILES	Arbovirus anti	Hck Nef HTS	WT yeast gro inh	p47phox inh	Biofilm kill mix	RAM network inh
COc1ccc(CC(=O)Nc2nnc(SCC(=O)NCc3ccco3)s2)cc1OC	-4	16	-12	-11	2	6
Cc1noc(/C=C/N(C)C)c1S(=O)(=O)N1CCCC(C(=O)NCc2ccccc2Cl)C1 (centres undefined)	-15	3	14	-6	/	4
O=C(O)c1ccc(N=NNc2cccc([N+](=O)[O-])c2)cc1	-12	26	0	-6	16	3
CC1CC(C)CN(C(=O)c2ccccc2Nc2ccc(SC(F)F)cc2)C1 (centres undefined)	-31	0	57	25	/	9.0*
Cc1cc(C)c2nc(-c3ccccn3)cc(C(=O)NCc3ccc(S(N)(=O)=O)cc3)c2c1	-16	11	7	-17	14	0
C=CCn1c(SCC(=O)Nc2cc(C)on2)nnc1C1COc2ccccc2O1 (centres undefined)	0	13	9	-2	14	1
FC(F)(F)c1nc(N2CCCC2)ncc1-c1nnnn1-c1ccccc1	4	1	60*	1	/	0
COc1ccc(Cc2nn[nH]n2)cc1	5	7	91*	-4	/	0
COCCN1Cc2cccc(C(=O)NC3CCCCCC3)c2C1=O	-4	4	71*	-11	22	0
Cc1cc2c(cc1[N+](=O)[O-])NC(CNC(C)C)CC2 (centres undefined)	/	27	/	-11	18	/
COc1ccc(/C=C/c2nnc(NC(=O)CSc3ccc(Cl)cc3)s2)cc1	-5	6	6	-55	14	4
Cc1occc1C(=O)NNC(=O)C1CC1	4	26	-4	-3	22	-1
CN1CCN(CCCNC(=O)c2ccc(/C=C3\Sc4ccccc4N(Cc4ccc(F)cc4)C3=O)cc2)CC1	-31	-21	9	87*	11	-3
CCN(CC)c1ccc2c(Cl)c(Br)c(=O)oc2c1	-45	11	77*	-36	/	6
C/C(CC(=O)Nc1ccc(C)c(Cl)c1)=N\NC(=O)c1ccco1	-4	13	1	0	8	0
Cn1cc(-c2cc(C(=O)O)on2)cn1	/	27	/	-4	28	/
Cc1ccc(C(C)C)cc1OCC(=O)N/N=C/c1ccc2c(c1)OCCO2	-5	7	77*	0	-17	1
N#Cc1cc2c(nc1SCc1ccc(Cl)nc1)CCCCC2	/	21	/	-13	15	/
CCOC(=O)N1CCN(c2ccc(S(=O)(=O)N(Cc3ccccc3)Cc3ccccc3)cn2)CC1	0	1	-8	-1	/	7
O=C(O)c1cccc(N/N=C/c2ccc(-c3ccccc3)cc2)c1	4	4	-1	-11	18	0
Cc1ccc(CSc2nnc(NC(=O)C3COc4ccccc4O3)s2)cc1 (centres undefined)	56*	0	14	-5	/	0
Cc1ccc([N+](=O)[O-])cc1-c1ccc(/C=N/NC(=O)c2cc3c(ccc4ccccc43)o2)o1	-13	-23	9	-38	/	3
CCOC(=O)c1csc(NNC=O)n1	15	1	12	-11	6	1
N=C1C(c2nc3ccccc3s2)=C(O)CN1NC(=O)c1c[nH]c2ccccc12	-6	1	7	-29	16	8.5*
CCOC(=O)c1c(C)oc2c1c(C(c1cccnc1)N1CCCCC1)c(O)c1ccccc12 (centres undefined)	-46	2	71*	-6	/	1
